AHR act – activates the human aryl hydrocarbon receptor; 2.5% of 320,000 active; AHR-responsive luciferase reporter cells, luminescence; P35869; activation, % at 5 µM; in the data active means activation above about 47%;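 further: 0% = vehicle wells and 100% = reference agonist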
Efflux pump mplx – antifungal efflux pump inhibition, Nile Red retention; S. cerevisiae Candida pump triplex; inhibition, % at 10 µM; 0.44% of 330,000 active;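 active means plate passing quality check with inhibition over a set limit, or well fluorescence over plate mean plus 4 SD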;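 further: Nile Red retained in pooled yeast measured as flow cytometry median fluorescence; 0% = buffer negative control and 100% = Enniatin B positive control; higher means more Nile Red kept so more efflux inhibition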
TAG inh – inhibitors of triacylglycerol accumulation; H9c2 cells, Nile Red lipid (TAG) fluorescence; cells loaded with 200 µM oleic acid; inhibition, % at 12.5 µM; 0.66% of 230,000 active; AID 651582;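 active means pattern-corrected inhibition of lipid staining of at least 50% with the nuclear-stain viability signal not falling by more than 50%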;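 further: 0% = DMSO wells and 100% = triacsin C control wells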
SMARCA2 act – SMARCA2 function activation, primary screen; MG213 cells, MMTV-luciferase reporter, dexamethasone, overnight; activation, % at 9.1 µM; 1% of 370,000 active; AID 652017; in the data active means activation above about 7.8%;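 further: 0% = vehicle wells and 100% = reference activator wells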
Tb MetRS inh – blocks T. brucei methionyl-tRNA synthetase activity | purified T. brucei MetRS, ATP depletion, Kinase-Glo luminescence | inhibition, % at 11.9 µM | 0.4% of 360,000 active | AID 624268;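 active means inhibition above a per-plate cutoff of the control wells' mean inhibition plus 3 SD, cut at about 5.5% in these data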;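 further: 0% = DMSO wells median and 100% = median of wells with control inhibitor compound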
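Test system: purified T. brucei MetRS enzyme. Also added: ATP, methionine and E. coli bulk tRNA substrates. Compound: 11.9 µM single point. Schedule: 15 min enzyme-compound preincubation, 2 h reaction, 10 min detection, 25 °C. Signal: luciferase luminescence of residual ATP, Kinase-Glo. Evaluation: percent inhibition versus plate control medians. Controls: DMSO wells, low control.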
AHR act confirm – confirmation of human aryl hydrocarbon receptor activators; shares compounds with AHR act; human cells, AHR-responsive luciferase reporter, luminescence; AID 2845; 87% of 2,300 active; activation, % at 9 µM; in the data active means activation above about 49%;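 further: HepG2 hepatoma cells carrying a DRE-driven firefly luciferase reporter; 0% = vehicle wells and 100% = reference agonist wells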
PXR counter – counter-screen for AHR activators: human PXR activators; shares compounds with AHR act; 88% of 2,300 active; activation, % at 11.6 µM; cell-based PXR reporter, luciferase luminescence; in the data active means activation above about 11%;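 further: human hepatoma DPX-2 cells expressing full-length human PXR; 0% = DMSO and 100% = reference agonist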
Active calls of the source: *; . = not tested or not shown. Shown are actives, neighbours in structure and some others; about 4.1% of the full set was active somewhere.

SMILES	AHR act	Efflux pump mplx	TAG inh	SMARCA2 act	Tb MetRS inh	AHR act confirm	PXR counter
O=C(CCCl)Nc1nc2c(s1)CCc1ccccc1-2	99.4*	0.1	.	-2.0	0.3	111.9*	30.7*
Cc1ccccc1OC(C)C(=O)Nc1ccc2c(c1)OCO2 (stereo unspecified)	102.4*	-0.4	.	-2.1	-0.7	50.8*	36.5*
COC(=O)C1=C(C)N(Cc2cccc(C(F)(F)F)c2)C(=NCc2ccc(OC)cc2)NC1c1ccc(Cl)cc1 (stereo unspecified)	.	.	.	-6.1	.	.	.
COc1ccc(-c2cc3ccccc3c(=O)o2)cc1	.	.	.	4.1	-0.5	.	.
COC(=O)N/N=C1/C/C(=N\NC(=O)OC)c2ccccc21	115.2*	-0.1	-2.7	1.9	1.0	113.1*	9.3
O=C(Nc1ccc(Cl)c(-c2nc3ccccc3[nH]2)c1)c1ccc2c(c1)OCO2	86.3*	0.0	.	1.6	0.1	93.0*	19.2*
COc1ccc2[nH]cc(C=O)c2c1	5.6	0.0	-3.2	5.2	0.8	.	.
CC(=NN1CCN(Cc2ccccc2Cl)CC1)c1ccc(O)cc1	.	.	.	-6.4	.	.	.
O=C(Nc1nc2ncccn2c1-c1ccc(F)c(F)c1)c1ccccc1	.	.	.	-2.4	.	.	.
O=C(Nc1cccc(F)c1)OCCCN1CCC2(CCC(c3ccccc3)CC2)C1 (stereo unspecified)	.	.	.	-1.5	.	.	.
Cc1ccc(/C=N/NC(=O)c2ccncc2)cc1	7.0	0.7	-7.9	-0.5	0.2	.	.
COC(=O)[C@]12C[C@H](CC(=O)N3CCC(c4ccccc4)CC3)C(=O)N(Cc3ccccc3)C1=C[C@H](C(C)(C)C)O[C@@H]2C	.	.	.	-2.6	.	.	.
CC(C)CN1C(=O)C[C@]2(C(=O)N(C)c3ccc(NC(=O)c4cc(F)ccc4F)cc32)C1c1ccccc1 (stereo partly specified)	.	.	.	-2.6	.	.	.
COCc1cc(N2CCOCC2)nc(-c2ccccc2)n1	16.8	0.1	0.0	-1.4	-0.6	.	.
COc1ccc(C(=O)NC(=S)Nc2cc(C)ccn2)cc1[N+](=O)[O-]	82.2*	0.3	.	-0.6	-0.2	109.2*	12.5*
COc1ccc(CN2CC[C@H]3C=CCc4cccc(c43)C2)cc1	82.5*	0.3	-61.2	0.3	-0.1	9.5	26.1*
Fc1ccccc1-c1nc(-c2ccc(Br)o2)no1	101.8*	-0.2	.	3.6	-0.7	142.6*	31.3*
C[C@@H]1[C@@H](O)C[C@@]2(C[C@H](O)c3cc(Cl)cc(Cl)c3O2)O[C@H]1c1ccccc1Cl	.	.	.	-1.5	.	.	.
COc1ccc(Nc2ncnc3c2oc2ccccc23)cc1	7.8	0.1	-13.0	5.9	-0.4	.	.
COC(=O)[C@]12C[C@H](CC(=O)NCCC(C)C)C(=O)N(CCc3ccc(OC)c(OC)c3)C1=C[C@H](C1CCCC1)O[C@@H]2C	.	.	.	-1.7	.	.	.
C=CCN1C(C(=O)OC)CN(Cc2cn(Cc3ccc(OC)cc3)nn2)CCS1(=O)=O (stereo unspecified)	.	.	.	-2.4	.	.	.
Cc1cccc(/C=N/NC(=O)c2cccc(NC(=O)c3ccccc3)c2)n1	106.0*	-0.2	.	1.1	-0.1	102.3*	27.9*
C[C@@H]1OCN(C)[C@H]2C[C@H]3c4[nH]c5cccc(-c6ccc7c(c6)OCO7)c5c4CCN3C[C@@H]12	.	.	.	-2.0	.	.	.
Cc1cc(C)n(-c2nc(-c3cccc(Cl)c3)cs2)n1	109.1*	0.1	-9.8	3.2	-0.5	100.6*	21.7*
CCOc1ccc(NC(=O)c2cnc3scc(C)n3c2=O)cc1	89.7*	0.1	-11.2	-4.2	-0.3	129.2*	22.0*
SMILES	AHR act	Efflux pump mplx	TAG inh	SMARCA2 act	Tb MetRS inh	AHR act confirm	PXR counter
Cc1cc(C)c(C#N)c(SCC(=O)c2ccccc2)n1	147.6*	0.0	.	-1.4	-0.6	153.0*	28.6*
Cc1cc(NS(=O)(=O)c2ccc(NC(=O)c3cnc4sccn4c3=O)cc2)nc(C)n1	-0.7	-0.1	-5.0	2.5	0.0	.	.
Cc1ccc(C(=O)Nc2ccc3c(c2)OCO3)o1	122.0*	0.1	3.8	3.2	-1.3	107.8*	39.2*
Cn1ncc(Cl)c1C(=O)Nc1cccc(Cl)c1	84.0*	0.1	7.8	0.3	0.1	105.5*	23.4*
COc1ccc(C(=O)Nc2c(O)ccc3ccccc23)cc1	79.4*	-0.2	3.2	-1.1	0.0	66.7*	8.1
C=CCc1ccccc1OCCOc1ccc([N+](=O)[O-])cc1/C=N/NC(N)=O	111.1*	-0.1	.	0.8	-1.0	89.5*	34.8*
COc1ccc(C(=O)C2(C(=O)Nc3cc(C)cc(C)c3)CC(c3ccccn3)=NO2)cc1 (stereo unspecified)	.	.	.	-3.0	.	.	.
Cc1cc(C)n2nc(N)c(N=Nc3ccc4c(c3)OCO4)c2n1	6.0	0.0	.	-0.3	-0.5	.	.
COC(=O)[C@]12C[C@H](CC(=O)N3CCOCC3)C(=O)N(Cc3cccc4ccccc34)C1=C[C@H](C(C)(C)C)O[C@@H]2C	.	.	.	-3.2	.	.	.
CCCC[C@H]1C2CC(OC(=O)Nc3ccc(C(F)(F)F)cc3)C(C2)[C@H]2CCCCN21 (stereo partly specified)	.	.	.	-4.2	.	.	.
O=C(N/N=C/c1ccc(-c2ccccc2[N+](=O)[O-])o1)c1cncc(Br)c1	83.3*	0.0	.	-2.5	0.0	76.2*	.
CCOc1ccccc1NC(=O)Nc1ccon1	29.8	0.1	-0.8	-1.8	0.1	.	.
CN(C)/C=C/C(=O)c1cnc(-c2cccc(Cl)c2)s1	3.9	0.1	29.7	7.6	0.9	.	.
Cc1ccc2nc(SCC(=O)Nc3ccc4[nH]c(=O)[nH]c4c3)[nH]c2c1	.	.	1.2	-2.2	1.1	.	.
CC(C)CNC(=O)OCc1cn(Cc2cccc(Cl)c2)nn1	.	.	.	-0.8	.	.	.
CC1CCC/C(=N/NC(=O)c2ccccc2-n2cccc2)C1 (stereo unspecified)	83.0*	0.0	.	0.0	0.0	6.5	11.3*
CCOc1ccccc1Oc1cn[nH]c1-c1ccc(OCC(=O)NN)cc1O	106.8*	0.1	.	-3.2	0.7	67.8*	14.9*
O=C1c2ccccc2C(=O)N1CCCCN(C(=O)c1ccc([N+](=O)[O-])cc1)c1ccc(Cl)cc1	89.6*	0.0	-20.4	-1.3	-0.7	89.7*	214.4*
CSc1nc(N)c2c3c(sc2n1)COC(C(C)C)C3 (stereo unspecified)	96.6*	-0.2	-2.0	-2.0	-1.1	109.5*	18.3*
O=c1c(-c2ccccc2)n[nH]c2ccccc12	117.2*	-0.1	7.0	5.5	-1.0	81.2*	25.7*
COc1cccc(C(=O)N[C@H](C(=O)N2CCC[C@H]2C(=O)NC2CCCC2)C2CCCCC2)c1	.	.	.	-1.2	.	.	.
CN(C)c1cccc(C(=O)n2cc(C(=O)c3cc(F)ccc3O)cn2)c1	86.1*	0.3	-12.8	7.8*	-1.2	30.4	20.0*
COc1cc2c(cc1NC(=O)/C=C/c1cc(OC)c(OC)c(OC)c1)oc1ccccc12	88.0*	0.7	.	-4.5	-0.8	53.3*	10.4*
COc1ccc(CN2CCC(CNC(=O)NC3CCCC3)CC2)cc1	.	.	.	-2.7	.	.	.
COc1ccccc1-c1noc(-c2ccccc2)n1	121.5*	0.0	-6.9	7.1	-1.2	101.1*	26.2*
Cc1nnc(SCC(=O)NNC(=O)c2ccccc2)n1-c1ccccc1	1.0	0.1	.	-4.0	-0.6	.	.
